# From publication PMC8343189 (Acta Pharmaceutica Sinica. B, 2020)
# Assays:
# SD rats [1] = assay: Formalin test on rat; format: in vivo; details: for number of foot lifts, phase 2: phase 2, vehicle 121 foot lifts
# Method in brief: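 30 min later, 50 μL 5% formalin injected into the left paw; controls received saline. Foot lifts counted over phase 1 (0–10 min) and phase 2 (10–60 min). Mean ± SD; ANOVA vs vehicle.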
# SD rats [2] = assay: Chronic constriction injury model; format: in vivo; details: rat CCI, Electronic Von Frey, vehicle 11.5
# ANO1 = molecular target: T1, ANO1 (Homo sapiens, UniProt Q5XXA6, DEL476-501); assay: YFP fluorescence quenching assay in ANO1-overexpressing FRT cell line; format: cell-based
# T1 sequence (Q5XXA6 with tags, fused parts or gaps isoform Q5XXA6-5 DEL539-564): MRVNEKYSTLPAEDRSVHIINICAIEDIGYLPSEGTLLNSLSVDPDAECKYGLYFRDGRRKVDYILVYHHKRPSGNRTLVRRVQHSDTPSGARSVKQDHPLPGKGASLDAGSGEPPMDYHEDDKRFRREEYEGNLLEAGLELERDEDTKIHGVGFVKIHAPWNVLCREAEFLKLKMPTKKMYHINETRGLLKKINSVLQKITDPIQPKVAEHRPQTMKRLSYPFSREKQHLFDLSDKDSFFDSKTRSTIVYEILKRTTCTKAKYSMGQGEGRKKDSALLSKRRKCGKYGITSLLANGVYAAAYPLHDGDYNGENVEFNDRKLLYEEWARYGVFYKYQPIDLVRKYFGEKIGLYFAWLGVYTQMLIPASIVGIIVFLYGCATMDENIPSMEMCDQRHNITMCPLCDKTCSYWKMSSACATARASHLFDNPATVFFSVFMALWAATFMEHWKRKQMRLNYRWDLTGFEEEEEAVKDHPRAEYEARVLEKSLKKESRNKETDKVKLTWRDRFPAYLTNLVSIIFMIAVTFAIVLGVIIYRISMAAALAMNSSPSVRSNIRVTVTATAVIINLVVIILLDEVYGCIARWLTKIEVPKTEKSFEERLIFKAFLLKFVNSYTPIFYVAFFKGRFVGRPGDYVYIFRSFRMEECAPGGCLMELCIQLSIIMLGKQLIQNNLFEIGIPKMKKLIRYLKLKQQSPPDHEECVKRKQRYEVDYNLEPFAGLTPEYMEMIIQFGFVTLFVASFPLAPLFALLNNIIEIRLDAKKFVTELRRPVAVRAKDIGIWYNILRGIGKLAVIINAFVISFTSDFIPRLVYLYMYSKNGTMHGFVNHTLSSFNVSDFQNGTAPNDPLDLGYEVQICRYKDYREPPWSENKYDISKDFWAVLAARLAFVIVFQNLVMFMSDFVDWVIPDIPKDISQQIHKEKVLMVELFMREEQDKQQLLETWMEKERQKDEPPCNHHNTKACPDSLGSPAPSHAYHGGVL
# CHO cells = assay: SRB proliferative cytotoxicity in CHO cells; format: cell-based, Chinese Hamster; details: 72 h
# Method in brief: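 CHO cells in DMEM with 10% FBS, seeded overnight, then exposed to test compound or DMSO vehicle for 72 h. Cells fixed with 10% TCA for 1 h at 4 °C and stained with 0.4% SRB in 1% acetic acid for 15 min in the dark. Washed with acetic acid, dye dissolved in 10 mmol/L Tris-base, absorbance read at 540 nm. n = 3, mean ± SEM, t-test vs DMSO control.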
# [3] = tested on: intracellular Ca^2+ concentration; assay: Intracellular Ca^2+ fluorescence; format: cell-based; details: 30 μmol/L compound, 200 μmol/L ATP, Cal520, control 2.3 folds
# [4] = Stability under different pH conditions; format: physicochemical; details: 37 °C, 100 μmol/L, mean ± SD, n = 3
# Method in brief: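 Test compound diluted to 100 μmol/L in phosphate buffers at pH 1.0, 4.0, 6.8, 7.4 and 9.0 and held in a 37 °C water bath. HPLC−UV peak area measured at 0, 2 and 5 h; residual expressed relative to the 0 h peak area.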
SMILES,IC50 (ANO1) [µM],other results
CCOC(=O)Nc1ccc(NCc2ccc(F)cc2)nc1N [Flupirtine],,"number of foot lifts, phase 2 (SD rats [1]; 200 mg/kg i.g.): 74 foot lifts; PTI, pain threshold rate change (%) of 1 h compared to 0 h (SD rats [2]; 100 mg/kg i.g.): 36.2%"
"CC(C)(C)c1ccc(C(=O)Nc2sc3c(c2C(=O)O)-c2ccccc2C3)cc1 [Compound 47, 2-(4-(tert-Butyl)benzamido)-8H-indeno [2,1-b] thiophene-3-carboxylic acid]",12.6,
"O=C(O)c1c(NC(=O)c2cccc3ccccc23)sc2c1-c1ccccc1C2 [Compound 51, 2-(1-Naphthamido)-8H-indeno [2,1-b] thiophene-3-carboxylic acid]",2.21,
"CC(C)(C)c1ccc(C(=O)Nc2scc(-c3ccc4ccccc4c3)c2C(=O)O)cc1 [Compound 39, 2-(4-(tert-Butyl)benzamido)-4-(naphthalen-2-yl) thiophene-3-carboxylic acid]",1.29,
"O=C(Nc1scc(-c2ccc(Cl)cc2)c1C(=O)O)c1ccc(Cl)cc1Cl [Compound 44, 4-(4-Chlorophenyl)-2-(2,4-dichlorobenzamido)thiophene-3-carboxylic acid]",1.24,
"CC(C)(C)c1ccc(C(=O)Nc2scc(-c3ccc(F)cc3)c2C(=O)O)cc1 [Compound 33, 2-(4-(tert-Butyl)benzamido)-4-(4-fluorophenyl) thiophene-3-carboxylic acid]",9.62,
"Cc1ccc(C(=O)Nc2scc(-c3ccc(Cl)cc3)c2C(=O)O)c2ccccc12 [Compound 46, 4-(4-Chlorophenyl)-2-(4-methyl-1-naphthamido) thiophene-3-carboxylic acid]",14.5,
CCc1c(C)nc(SCC(=O)Nc2nc(-c3ccc(OC)cc3)cs2)[nH]c1=O [Compound T16Ainh-A01],,effect on CHO cell proliferation (CHO cells; 1 and 3 μmol/L): weak effect
"CC(C)(C)c1ccc(C(=O)Nc2scc(-c3ccc(C(C)(C)C)cc3)c2C(=O)O)cc1 [Compound 36, 2-(4-(tert-Butyl)benzamido)-4-(4-(tert-butyl)phenyl) thiophene-3-carboxylic acid]",3.67,
"O=C(Nc1scc(-c2ccc(Cl)cc2)c1C(=O)O)c1ccc2ccccc2c1 [Compound 43, 2-(2-Naphthamido)-4-(4-chlorophenyl) thiophene-3-carboxylic acid]",2.45,
"CC(C)(C)c1ccc(C(=O)Nc2scc(-c3ccc(C(F)(F)F)cc3)c2C(=O)O)cc1 [Compound 35, 2-(4-(tert-Butyl)benzamido)-4-(4-(trifluoromethyl)phenyl) thiophene-3-carboxylic acid]",> 100,
CC(C)C[C@H](CN)CC(=O)O [Pregabalin],,"number of foot lifts, phase 2 (SD rats [1]; 40 mg/kg i.g.): 44 foot lifts; PTI, pain threshold rate change (%) of 1 h compared to 0 h (SD rats [2]; 40 mg/kg i.g.): 60.4%"
"COc1ccc(C(=O)Nc2scc(-c3ccc(C(C)(C)C)cc3)c2C(=O)O)cc1 [Compound 41, 4-(4-(tert-Butyl)phenyl)-2-(4-methoxybenzamido) thiophene-3-carboxylic acid]",2.28,
"COc1ccc(-c2csc(NC(=O)c3cccs3)c2C(=O)O)cc1 [Compound 40, 4-(4-Methoxyphenyl)-2-(thiophene-2-carboxamido) thiophene-3-carboxylic acid]",25.5,
"CCOC(=O)C1=C(COCCN)NC(C)=C(C(=O)OC)C1c1ccccc1Cl (stereo not shown) [Amlodipine, reference compound]",,maximum relative fluorescence units (RFU) vs initial value (Ca^2+ influx) [3]: remained unchanged
"CC(C)(C)c1ccc(C(=O)Nc2scc(-c3ccc(Cl)cc3Cl)c2C(=O)O)cc1 [Compound 38, 2-(4-(tert-Butyl)benzamido)-4-(2,4-dichlorophenyl) thiophene-3-carboxylic acid]",> 100,
"CC(C)(C)c1ccc(C(=O)Nc2scc(-c3ccc(Cl)cc3)c2C(=O)O)cc1 [Compound 34, 2-(4-(tert-Butyl)benzamido)-4-(4-chlorophenyl) thiophene-3-carboxylic acid]",1.34,
"CC(C)(C)c1ccc(C(=O)Nc2scc(-c3ccc(-c4ccccc4)cc3)c2C(=O)O)cc1 [Compound 37, 4-([1,1′-Biphenyl]-4-yl)-2-(4-(tert-butyl)benzamido) thiophene-3-carboxylic acid]",2.3,
"O=C(Nc1scc(-c2ccc(Cl)cc2)c1C(=O)O)c1cccs1 [Compound 45, 4-(4-Chlorophenyl)-2-(thiophene-2-carboxamido) thiophene-3-carboxylic acid]",1.74,
"CC(C)(C)c1ccc(C(=O)Nc2sc3c(c2C(=O)O)-c2ccccc2CC3)cc1 [Compound 53, 2-(4-(tert-Butyl)benzamido)-4,5-dihydronaphtho [2,1-b] thiophene-1-carboxylic acid]",5.15,
"COc1ccc2c(c1)Cc1sc(NC(=O)c3ccc(C(C)(C)C)cc3)c(C(=O)O)c1-2 [Compound 48, 2-(4-(tert-Butyl)benzamido)-6-methoxy-8H-indeno [2,1-b] thiophene-3-carboxylic acid]",28.9,
"CC(C)(C)c1ccc(C(=O)Nc2sc3c(c2C(=O)O)-c2ccccc2C3(C)C)cc1 [Compound 52, 2-(4-(tert-Butyl)benzamido)-8,8-dimethyl-8H-indeno [2,1-b] thiophene-3-carboxylic acid]",3.33,
"O=C(Nc1sc2c(c1C(=O)O)-c1ccccc1C2)c1cccs1 [Compound 49, 2-(Thiophene-2-carboxamido)-8H-indeno [2,1-b] thiophene-3-carboxylic acid]",11.3,
"O=C(Nc1sc2c(c1C(=O)O)-c1ccccc1C2)c1ccc2ccccc2c1 [Compound 50, 2-(2-Naphthamido)-8H-indeno [2,1-b] thiophene-3-carboxylic acid]",1.91,
"CC(C)(C)C1CCc2c(sc(NC(=O)c3ccco3)c2C(=O)O)C1 (stereo not shown) [Compound 1, 6-(tert-Butyl)-2-(furan-2-carboxamido)-4,5,6,7-tetrahydrobenzo[b]thiophene-3-carboxylic acid, reference compound]",,"effect on CHO cell proliferation (CHO cells; all concentrations tested): inhibited cell proliferation; 5 h residual compound under different pH (%) pH 1.0 ([4]; pH 1.0, 5 h): 93.8 ± 4.0%; 5 h residual compound under different pH (%) pH 4.0 ([4]; pH 4.0, 5 h): 85.3 ± 8.1%; 5 h residual compound under different pH (%) pH 6.8 ([4]; pH 6.8, 5 h): 94.9 ± 2.9%; 5 h residual compound under different pH (%) pH 7.4 ([4]; pH 7.4, 5 h): 98.7 ± 0.7%; 5 h residual compound under different pH (%) pH 9.0 ([4]; pH 9.0, 5 h): 97.6 ± 1.2%; analgesic effect in phase 2 compared with vehicle (SD rats [1]; 80 mg/kg i.g., phase 2): no significant analgesic effect; number of foot lifts, phase 2 (SD rats [1]; 80 mg/kg i.g.): 84 foot lifts"
